# TNAP inh noacc: human TNAP enzyme inhibitors, primary screen, biochemical, luminescent, no phosphate acceptor, uHTS; Alkaline phosphatase, tissue-nonspecific isozyme (Homo sapiens), P05186; purified TNAP, CDP-star luminescence, 30 min; inhibition, % at 20 µM; actives 0.26% (n = 200,000); AID 1012, 2008;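 active = tissue-nonspecific alkaline phosphatase inhibition above about 50% at 20 µM in the single-dose screen, limit read from the data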;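 also: 0% = DMSO negative control and 100% = EDTA positive control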
# ABCB1 block: ABCB1 efflux pump inhibitors, primary screen, cell-based, multiplex, flow cytometry, ABCG2 counter-screen | ATP-dependent translocase ABCB1 (Homo sapiens), P08183 | CCRF-Adr cells, JC-1 efflux | inhibition, % at 6.6 µM | actives 0.067% (n = 190,000) | AID 1326, 2008; in the data active = inhibition above about 40%;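 also: 0% = vehicle and 100% = reference inhibitor; higher value means more JC-1 retained so stronger ABCB1 efflux block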
# TNAP act hi DEA: TNAP activators at high phosphate acceptor level, primary screen, biochemical, luminescence, uHTS | Alkaline phosphatase, tissue-nonspecific isozyme (Homo sapiens), P05186 | purified TNAP, CDP-star luminescence, 1 M DEA, 30 min; active compounds read high; 0 = EDTA background, 1 = DMSO-only activity | activation factor at 20 µM | 200,000 tested, under 10 active;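 active = activation factor at least 2 at 20 µM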
#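 Measured by: Luminescent substrate turnover signal | Test system: Human TNAP | Input: TNAP 1/800 final | Dosing: 20 µM single point | Schedule: 30 min, room temperature | Controls: EDTA wells as negative control, DMSO wells as positive control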
# PKD1 kinase inh: inhibitors of human PKD1 kinase, biochemical, fluorescence polarization. Serine/threonine-protein kinase D1 (Homo sapiens), Q15139. PKD1 kinase fluorescence polarization assay. inhibition, % (test concentration not listed). actives 0.056% (n = 200,000); in the data active = inhibition above about 50%
# Target sequence (Q15139 whole entry, looked up): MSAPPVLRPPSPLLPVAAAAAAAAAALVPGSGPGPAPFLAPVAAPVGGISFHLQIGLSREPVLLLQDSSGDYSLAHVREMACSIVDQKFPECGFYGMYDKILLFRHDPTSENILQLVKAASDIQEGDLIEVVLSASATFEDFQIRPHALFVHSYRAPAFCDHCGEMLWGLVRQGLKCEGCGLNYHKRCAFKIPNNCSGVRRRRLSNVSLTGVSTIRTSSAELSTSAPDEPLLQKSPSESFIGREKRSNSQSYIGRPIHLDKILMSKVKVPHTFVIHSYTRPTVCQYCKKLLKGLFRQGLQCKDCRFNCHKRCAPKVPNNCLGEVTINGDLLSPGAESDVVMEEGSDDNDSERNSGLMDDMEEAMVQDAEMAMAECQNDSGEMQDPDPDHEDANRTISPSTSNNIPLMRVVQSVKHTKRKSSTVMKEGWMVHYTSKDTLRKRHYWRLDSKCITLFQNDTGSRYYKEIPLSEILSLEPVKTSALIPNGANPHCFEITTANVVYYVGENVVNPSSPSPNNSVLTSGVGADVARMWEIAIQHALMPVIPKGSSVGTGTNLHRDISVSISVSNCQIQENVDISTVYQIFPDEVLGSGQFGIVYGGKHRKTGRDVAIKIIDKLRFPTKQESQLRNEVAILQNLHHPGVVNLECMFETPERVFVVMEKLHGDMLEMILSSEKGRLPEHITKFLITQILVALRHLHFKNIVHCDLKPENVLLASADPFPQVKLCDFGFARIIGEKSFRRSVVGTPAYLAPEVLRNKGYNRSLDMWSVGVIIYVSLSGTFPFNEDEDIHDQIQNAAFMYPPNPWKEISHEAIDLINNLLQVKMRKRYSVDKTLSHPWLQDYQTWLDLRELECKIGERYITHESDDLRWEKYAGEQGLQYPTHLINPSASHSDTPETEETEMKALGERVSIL
# ABCG2 block: ABCG2 efflux pump inhibitors, primary screen, multiplex with ABCB1, IgMXP3 cells, flow cytometry | Broad substrate specificity ATP-binding cassette transporter ABCG2 (Homo sapiens), Q9UNQ0 | JC-1 efflux | inhibition, % at 6.6 µM | actives 0.1% (n = 190,000) | AID 1325, 2008;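 active = inhibition above 80%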;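 also: 0% = DMSO and 100% = nicardipine control wells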
#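 material = IgMXP3 (ABCG2) plus far-red-tagged CCRF-Adr (ABCB1) cells | amount = 3 million cells/mL, equal mix of both lines | also added = JC-1 transporter substrate | dosing = one concentration, 6.6 µM final | schedule = 10 min at 25 °C | measured by = flow cytometric JC-1 green MFI at 530 nm | read-out basis = percent efflux inhibition, scaled nicardipine 100% to DMSO 0%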
# TNAP inh hi DEA: human TNAP enzyme inhibitors, primary screen, biochemical, luminescent, high phosphate acceptor level, uHTS. Alkaline phosphatase, tissue-nonspecific isozyme (Homo sapiens), P05186. purified TNAP, CDP-star luminescence, 1 M DEA. actives 0.03% (n = 200,000). inhibition, % at 20 µM;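 active = over 50% inhibition of tissue-nonspecific alkaline phosphatase at 20 µM in the single-dose screen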;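 also: plate controls were DMSO wells for no effect and EDTA-quenched wells as full inhibition for full effect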
# An asterisk follows results filed as active; i = inactive; . = no result shown; + = active, no number. Hits are enriched below; roughly 0.48% of the tested compounds scored in any of these assays.
SMILES,TNAP inh noacc,ABCB1 block,TNAP act hi DEA,PKD1 kinase inh,ABCG2 block,TNAP inh hi DEA
COc1ccc(NC(=S)NCCCCCC(=O)C[N+](=O)[O-])cc1,-9,-1,1,4,-1,-2
COc1cc(OC)cc(-c2cc(NC(C)=O)n[nH]2)c1,1,0,1,-5,4,-4
CCOC(=O)c1sc(NC(=O)CSc2n[nH]c(-c3ccccc3)n2)c(C#N)c1C,76*,0,1,-3,-1,3
CCN1/C(=C/c2ccc3cc(C)ccc3[n+]2CC)Sc2cc(C)c(C)cc21,9,5,0.8,-21,47,16
COc1ccc(C(=O)N2CCN(Cc3cn[nH]c3-c3ccc(OC)cc3F)CC2)cc1,82*,1,1,-1,5,-4
Oc1ccc(-c2nc3ccc4ccccc4c3c3c2CCC3)cc1O,50*,-1,0.8,31,-8,21
Cc1ccc(N=C2NC(=O)C(CC(=O)O)S2)cc1 (configuration not stated),64*,1,1,0,7,-4
c1ccc(-c2nc(CSc3n[nH]c(-c4cccs4)n3)cs2)cc1,60*,0,1.1,-1,0,-5
O=C1C2CC=CCC2C(=O)N1c1n[nH]c(Cc2ccccc2)n1 (configuration not stated),96*,0,1,-10,4,2
Oc1ccc(O)c(Cc2nc3ccccc3s2)c1,61*,-1,1,0,-2,1
COc1ccc(/C=N/NC(=O)c2cc(C34CC5CC(CC(C5)C3)C4)[nH]n2)cc1OC,86*,-1,1,0,-6,0
CC(=O)Nc1cc(-c2ccc(Cl)cc2)[nH]n1,88*,0,1,2,6,-4
COc1cccc(C(=O)N2CCN(Cc3cn[nH]c3-c3ccc(F)cc3F)CC2)c1,65*,0,1.1,1,4,-7
CCN(CC)S(=O)(=O)c1ccc2oc(C(=O)NC(C)C)c(C)c2c1,-4,9,1,-9,94*,-2
CCN1/C(=C/c2ccc3cc(C)ccc3[n+]2CC)Sc2ccccc21,29,.,0.6,-25,+,42
COc1ccc(NC(=S)N2CCNC(=O)C2CC(=O)Nc2cccc(Cl)c2C)cc1 (configuration not stated),-5,1,1,2,36,0
O=C(N/N=C/c1ccco1)c1cc(-c2ccccc2)n[nH]1,93*,0,0.8,-2,3,22
CCN(CC)c1ccc(/C=C(\C#N)C(N)=O)cc1,15,0,0.8,-12,0,20
CN(C)c1nc(N)nc(CSc2nnnn2-c2ccc(F)cc2)n1,-20,0,1,2,2,-2
O=c1cc(/N=C/c2coc3c(ccc4ccccc43)c2=O)[nH]c(=S)[nH]1,53*,-2,0.8,-6,-11,24
O=C1C2CC=CCC2C(=O)N1Cc1ccccc1 (configuration not stated),-9,1,1,3,2,-3
O=C(CSc1n[nH]c(-c2ccccc2)n1)c1ccccc1,56*,-1,1,-3,2,-2
Cc1nn(C(=O)c2ccccc2)c2c1C(=O)CC(C)(C)C2,56*,0,1,-11,3,1
Cc1[nH]nc2c1/C(=N\O)CC(C)(C)C2,11,0,1.1,-5,2,-5
Cc1nc(NCCCn2ccnc2)c2ccccc2n1,-11,0,1,-5,-1,-4
SMILES,TNAP inh noacc,ABCB1 block,TNAP act hi DEA,PKD1 kinase inh,ABCG2 block,TNAP inh hi DEA
C=CC[n+]1ccc(/C=C2\C=Cc3cc(C)ccc3N2CC)c2ccccc21,24,0,0.7,-4,-5,28
COc1ccc(/C=C2\CC/C(=C\c3ccc(OC)c(OC)c3)C2=O)cc1OC,-14,0,1,1,4,-1
CCc1n[nH]c2c1C(=O)CC(C)(C)C2,51*,0,1,4,5,2
S=C(NCc1ccccc1)NNc1ccccc1,7,1,1,5,5,-1
CCN(CC)c1ccc(C=NCCc2ccc(S(N)(=O)=O)cc2)cc1,-5,0,1,-5,0,2
Cc1ccc(C(=O)N2CCN(c3ccc(NC(=O)COc4ccccc4C)cc3)CC2)cc1,-28,1,1.1,4,7,-9
COC(=O)c1ccc(CSc2n[nH]c(-c3ccccc3)n2)o1,70*,0,1,0,1,2
O=C(CSc1n[nH]c(-c2ccc(Cl)cc2Cl)n1)Nc1ccccn1,93*,0,0.9,-2,4,8
CN(C)c1ccc(/C=C/c2ccncc2)cc1,-5,0,1,-4,0,-4
CC(C)(C)c1nnc2cccc(Cl)n12,-3,0,1,-5,1,-2
CCN1C/C(=C/c2ccc(OC)c(O)c2)C(=O)/C(=C/c2ccc(OC)c(O)c2)C1,56*,1,0.6,-2,2,39
CC(CCc1ccccc1)NC(=O)CN1CCN(c2ccccc2)CC1 (configuration not stated),-23,0,1.1,-4,0,-11
COc1ccc(-c2[nH]ncc2CN2C[C@@H]3CCC[C@H]2C3)c(F)c1,76*,0,1.1,1,1,-7
Cn1c(=O)n(C)c2cc(/C=N/N=C3/NC(=O)C(CC(=O)O)S3)ccc21 (configuration not stated),9,0,1,-2,0,-2
CC(C)c1ccc(C(=O)CSc2n[nH]c(-c3ccncc3)n2)cc1,3,0,1,5,1,-5
O=C(CSc1ncn[nH]1)Nc1nc(-c2ccccc2)ns1,76*,0,1,2,6,-3
O=C(N/N=C/c1ccc(O)c(O)c1)c1ccc(CSc2cccc3cccnc23)cc1,57*,-1,0.8,5,-3,21
CN1/C(=C\C=C2/SC(=S)N(CC(=O)O)C2=O)C(C)(C)c2ccccc21,52*,0,0.5,-5,-1,50*
